Screening data (PubChem)
Compounds with a hit are over-represented: about 4.9% of the library has one in this group of screens.
STAT1 inh – STAT1 signaling inhibition | NIH 3T3 STAT1-luciferase reporter, IFN-gamma, luminescence | inhibition, % at 5.5 µM | actives 0.35% (n = 200,000);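 active = inhibition above a set limit, the mean inhibition across all tested compounds plus 3 SD, cut at about 34% in these data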;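 note: 0% = IFN-gamma with DMSO and 100% = IFN-gamma with 300 µM nifuroxazide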
FLuc stim CS – firefly luciferase counter-screen for stimulation assays; ATPlite luciferase biochemical, luminescence, 10 min; 0 = ATP-free wells, 1 = DMSO control; activation factor at 10 µM; 200,000 tested, under 10 active; AID 1027;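 active = luciferase activation factor, scaled between plate controls, of at least 2 with compound at 10 µM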
Target sequence (P08659 whole entry, looked up): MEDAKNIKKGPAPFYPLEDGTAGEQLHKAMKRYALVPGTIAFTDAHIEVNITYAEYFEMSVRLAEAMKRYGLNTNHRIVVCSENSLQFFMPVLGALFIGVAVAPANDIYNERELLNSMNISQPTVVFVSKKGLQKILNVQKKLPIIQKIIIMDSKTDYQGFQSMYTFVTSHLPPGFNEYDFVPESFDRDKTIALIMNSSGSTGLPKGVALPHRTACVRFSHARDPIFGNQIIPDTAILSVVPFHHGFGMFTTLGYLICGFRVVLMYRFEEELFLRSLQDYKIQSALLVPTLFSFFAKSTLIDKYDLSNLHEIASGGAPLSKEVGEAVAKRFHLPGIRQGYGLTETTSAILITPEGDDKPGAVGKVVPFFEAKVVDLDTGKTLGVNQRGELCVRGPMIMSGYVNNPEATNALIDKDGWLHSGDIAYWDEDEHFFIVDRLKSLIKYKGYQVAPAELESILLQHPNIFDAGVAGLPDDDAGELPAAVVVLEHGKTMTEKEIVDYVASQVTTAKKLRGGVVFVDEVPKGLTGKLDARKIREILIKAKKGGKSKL
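System: Luciferase/luciferin detection reagent, cell-free biochemical luciferase assay | Medium: PBS buffer for ATP | Dosing: Test compounds dosed from 2 mM stocks in 100% DMSO | Timing: 10 min at ambient temperature | Signal: Luminescence measurement of luciferase light output | Evaluation: Luciferase activation, seen as luminescence increase over controls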
STAT1 activator – STAT1 signaling activation. NIH 3T3 STAT1-luciferase reporter, IFN-gamma, luminescence; 100% = IFN-gamma alone, no compound. activation (% of control), % at 5.5 µM. actives 2.6% (n = 200,000);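 active = activation above the screen-wide mean activation plus 3 SD, cut at about 130% in these data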;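 note: raw ratio to IFN-gamma control signal so 100% means no change and 0% no light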
STAT3 inh – reduces IL-6 driven STAT3 reporter signal. inhibition, % at 5.5 µM. U3A cells, IL-6 STAT3-luciferase reporter, luminescence; host cell line lacks STAT1. actives 0.89% (n = 190,000);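 active = inhibition above the mean inhibition across all screened compounds plus 3 SD, cut at about 44% in these data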;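 note: 0% = DMSO only wells and 100% = 100 µM nifuroxazide control wells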
STAT3 activator – STAT3 signaling activation; U3A cells, IL-6 STAT3-luciferase reporter, luminescence; 100% = signal with IL-6 EC80 alone; actives 0.91% (n = 190,000); activation (% of control), % at 5.6 µM;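 active = activation above the screen-wide mean of compound activation plus 3 SD, cut at about 130% in these data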;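 note: 0% = background luminescence of wells with medium and substrate only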
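system = STAT3-luciferase reporter U3A cells | reagent = IL-6 stimulus at 33 ng/mL final | timing = 1 h compound pre-exposure, 6 h IL-6 stimulation, 37 °C | measured by = luminescence | evaluation = % activation versus median of IL-6-stimulated wells | control set = IL-6-only wells as 100% reference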
FLuc inhib CS – counter-screen for luciferase assay inhibitors: firefly luciferase inhibition. ATPLite firefly luciferase biochemical luminescence, 10 min. inhibition, % at 10 µM. actives 1.5% (n = 200,000). AID 1006;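 active = inhibition above about 50% when tested at 10 µM, limit read from the data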
An asterisk follows results filed as active.

SMILES | STAT1 inh | FLuc stim CS | STAT1 activator | STAT3 inh | STAT3 activator | FLuc inhib CS
CCCCCN1C=CC(=C2C(=O)c3ccccc3C2=O)C=C1 | 97* | 0 | 12 | 107* | 9 | 97*
Oc1ccc(Br)cc1-c1cc(-c2ccc(Cl)cc2)n[nH]1 | 2 | 1 | 98 | -33 | 132 | 3
COC(=O)C(C)N1C(=O)S/C(=C/c2cc(C)n(C(C)C)c2C)C1=O (stereo not drawn) | -41 | 0.5 | 138* | 11 | 91 | 51*
COc1ccc(/C=N/NC(=O)c2ccc3c(c2)OCCO3)cc1[N+](=O)[O-] | -10 | 1.1 | 109 | 4 | 94 | -6
COc1cccc(CC(NC(C)=O)C(=O)NC2CCN(S(=O)(=O)c3ccc(F)cc3)CC2)c1OC (stereo not drawn) | -3 | 1.1 | 102 | 2 | 101 | -6
CN(C)C=NC(=O)c1cc(C(=O)c2ccc(C(C)(C)C)cc2)c[nH]1 | -46 | 0.8 | 141* | 12 | 99 | 21
COc1ccccc1NS(=O)(=O)c1cccc(NC(=O)c2cc3ccccc3oc2=O)c1 | -46 | 0.9 | 140* | -5 | 108 | 7
COc1cc(/C=C/C(=O)c2ccc(Cl)s2)cc(OC)c1O | 14 | 1 | 87 | 23 | 86 | 1
O=C(CSc1nnc(NC2CCCCC2)s1)Nc1ccc2c(c1)C(=O)c1ccccc1C2=O | -44 | 1 | 139* | 6 | 101 | 2
O=C(Nc1ccc2c(c1)OCCO2)N1CCN(Cc2ccccc2)CC1 | -11 | 0.7 | 112 | -12 | 115 | 28
Cc1ccc(/C(O)=C2\C(=O)C(=O)N(Cc3cccnc3)C2c2ccccc2[N+](=O)[O-])cc1 (stereo not drawn) | -18 | 0.9 | 116 | -34 | 133* | 9
CC1CCc2nc(NC(=O)Nc3ccc4c(c3)OCO4)sc2C1 (stereo not drawn) | -29 | 0.5 | 126 | 8 | 93 | 53*
NC(=O)c1c(NC(=S)Nc2ccccc2)sc2c1CCCC2 | -37 | 1 | 132* | 9 | 96 | 2
COc1cccc(NC(=O)Nc2ccccc2C(N)=O)c1 | 0 | 0.5 | 100 | 15 | 94 | 47
O=C(CCCCCN1C(=O)c2cccc3cccc(c23)C1=O)NCCO | -2 | 0.9 | 100 | 18 | 89 | 5
Clc1ccc(SCc2cn3cccnc3n2)cc1 | -26 | 1 | 124 | 7 | 98 | 4
Cc1sc2ncnc(NCCCN3CCCC3=O)c2c1C | 13 | 1 | 88 | 2 | 100 | -2
CCCN1C(=O)/C(=C/c2ccc(N3CCCC3)c(C)c2)NC1=S | 6 | 0.9 | 95 | 9 | 94 | 9
CSc1nsc(SCC(=O)N2CCCCC2)n1 | -34 | 1 | 130* | 16 | 88 | -3
CC(Oc1ccccc1)C(=O)N1CCN=C1SCc1ccccc1 (stereo not drawn) | -9 | 1 | 106 | 6 | 100 | 1
Cc1ccccc1C(=O)NC(CC(C)C)C(=O)OCc1cc(=O)n2cc(Br)ccc2n1 (stereo not drawn) | -40 | 1 | 138* | 2 | 97 | 2
CCSc1nc2ccc(C)cc2cc1C#N | -6 | 1.1 | 105 | 8 | 98 | -5
CCOC(=O)c1ccc(NC(=O)c2ccccc2[N+](=O)[O-])cc1 | -19 | 0.9 | 117 | 2 | 101 | 8
O=C(Cn1c(O)c(/C=C2\C=Nc3ccc(Br)cc32)sc1=O)N1CCCC1 | -2 | 1 | 102 | 8 | 92 | -3
CCCCCCCCNC(=O)c1cccnc1SCC(=O)Nc1ccccc1OC | 6 | 1 | 94 | 15 | 87 | 4
Cc1ccc(NC(=O)N2CCC(c3ccccc3)C2)cc1C (stereo not drawn) | -54 | 0.5 | 150* | 14 | 93 | 49
O=S1(=O)N=C(Nc2ccc(N3CCOCC3)c(Cl)c2)c2ccccc21 | -49 | 0.8 | 146* | -12 | 120 | 20
COc1cccc(C=Nc2cccc3c(=O)[nH][nH]c(=O)c23)c1O | -8 | 0.2 | 107 | 15 | 89 | 80*
Cc1ccc(CSc2nnc(SCC(=O)N/N=C/C=C/c3ccccc3[N+](=O)[O-])s2)cc1 | 2 | 0.4 | 98 | 2 | 99 | 59*
